# In ChEMBL document CHEMBL2407081, “Discovery of potent, isoform-selective inhibitors of histone deacetylase containing chiral heterocyclic capping groups and a N-(2-aminophenyl)benzamide binding unit” (J Med Chem, 2013):
# Activity calls are given as the source filed them. The calls are words filed in the database; no cut-off is given here.
# Assays:
# [1] = test system: Jurkat; test: Cell cycle arrest in human Jurkat cells assessed as accumulation at G2/M phase at 1 uM after 24 hrs by FITC/propidium iodide staining-based FACS flow cytometric analysis (reference value: 14.4%); type: functional
# Outline: (§1)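 HeLa and Jurkat human cells were cultured for 24 h with compound at two concentrations. The control was an equal volume of the DMSO diluent. Cellular DNA and protein content were then measured by flow cytometry, and the percentage of cells in sub-G1, G0/G1, S and G2/M was read out.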
# [2] = test system: Jurkat; test: Cell cycle arrest in human Jurkat cells assessed as accumulation at G2/M phase at 10 uM after 24 hrs by FITC/propidium iodide staining-based FACS flow cytometric analysis (reference value: 13.2%); type: functional; outline: as §1
# [3] = test system: Jurkat; test: Cell cycle arrest in human Jurkat cells assessed as accumulation at S phase at 1 uM after 24 hrs by FITC/propidium iodide staining-based FACS flow cytometric analysis (reference value: 22.3%); type: functional; outline: as §1
# [4] = target: Histone deacetylase 1 (Homo sapiens, UniProt Q13547); test: Inhibition of recombinant C-terminal FLAG-tagged HDAC1 (unknown origin) expressed in Escherichia coli BL21 using MAL as substrate incubated for 1 hr prior to substrate addition measured after 60 mins by fluorescence plate reader analysis
# [5] = test system: HeLa; test: Cell cycle arrest in human HeLa cells assessed as accumulation at G2/M phase at 10 uM after 24 hrs by FITC/propidium iodide staining-based FACS flow cytometric analysis; type: functional; outline: as §1
# [6] = test system: Jurkat; test: Cell cycle arrest in human Jurkat cells assessed as accumulation at sub-G1 phase at 1 uM after 24 hrs by FITC/propidium iodide staining-based FACS flow cytometric analysis (reference value: 6.8%); type: functional; outline: as §1
# [7] = test system: MCF7; test: Cytotoxicity against human MCF7 cells assessed as growth inhibition by measuring cellular ATP level after 72 hrs by cell-titer glo assay; type: functional, cell-based; conditions: MCF7, 72 h
# [8] = test system: HCT-116; test: Cytotoxicity against human HCT116 cells assessed as growth inhibition by measuring cellular ATP level after 72 hrs by cell-titer glo assay; type: functional, cell-based; conditions: HCT-116, 72 h
# [9] = test system: Jurkat; test: Cell cycle arrest in human Jurkat cells assessed as accumulation at sub-G1 phase at 10 uM after 24 hrs by FITC/propidium iodide staining-based FACS flow cytometric analysis (reference value: 2%); type: functional; outline: as §1
# [10] = test system: Jurkat; test: Induction of apoptosis in human Jurkat cells assessed as PARP cleavage at 1 to 10 uM after 24 hrs by Western blot analysis; type: functional, cell-based
# [11] = target: Histone deacetylase 3/NCoR1 (Homo sapiens, UniProt O15379); test: Inhibition of recombinant HDAC3-NCoR1 (unknown origin) using MAL as substrate incubated for 3 hrs prior to substrate addition measured after 60 mins by fluorescence plate reader analysis; type: protein-complex assay
# [12] = test system: HeLa; test: Induction of apoptosis in human HeLa cells assessed as PARP cleavage at 1 to 10 uM after 24 hrs by Western blot analysis; type: functional, cell-based
# [13] = test system: Jurkat; test: Cell cycle arrest in human Jurkat cells assessed as accumulation at S phase at 10 uM after 24 hrs by FITC/propidium iodide staining-based FACS flow cytometric analysis (reference value: 15.3%); type: functional; outline: as §1
# [14] = target: T1, Protein deacetylase HDAC6 (Homo sapiens, UniProt Q9UBN7); test: Inhibition of recombinant His-tagged HDAC6 (unknown origin) using Fluor-de-Lys SIRT1 as substrate incubated for 3 hrs prior to substrate addition measured after 60 mins by fluorescence plate reader analysis
# T1 sequence (Q9UBN7 whole entry): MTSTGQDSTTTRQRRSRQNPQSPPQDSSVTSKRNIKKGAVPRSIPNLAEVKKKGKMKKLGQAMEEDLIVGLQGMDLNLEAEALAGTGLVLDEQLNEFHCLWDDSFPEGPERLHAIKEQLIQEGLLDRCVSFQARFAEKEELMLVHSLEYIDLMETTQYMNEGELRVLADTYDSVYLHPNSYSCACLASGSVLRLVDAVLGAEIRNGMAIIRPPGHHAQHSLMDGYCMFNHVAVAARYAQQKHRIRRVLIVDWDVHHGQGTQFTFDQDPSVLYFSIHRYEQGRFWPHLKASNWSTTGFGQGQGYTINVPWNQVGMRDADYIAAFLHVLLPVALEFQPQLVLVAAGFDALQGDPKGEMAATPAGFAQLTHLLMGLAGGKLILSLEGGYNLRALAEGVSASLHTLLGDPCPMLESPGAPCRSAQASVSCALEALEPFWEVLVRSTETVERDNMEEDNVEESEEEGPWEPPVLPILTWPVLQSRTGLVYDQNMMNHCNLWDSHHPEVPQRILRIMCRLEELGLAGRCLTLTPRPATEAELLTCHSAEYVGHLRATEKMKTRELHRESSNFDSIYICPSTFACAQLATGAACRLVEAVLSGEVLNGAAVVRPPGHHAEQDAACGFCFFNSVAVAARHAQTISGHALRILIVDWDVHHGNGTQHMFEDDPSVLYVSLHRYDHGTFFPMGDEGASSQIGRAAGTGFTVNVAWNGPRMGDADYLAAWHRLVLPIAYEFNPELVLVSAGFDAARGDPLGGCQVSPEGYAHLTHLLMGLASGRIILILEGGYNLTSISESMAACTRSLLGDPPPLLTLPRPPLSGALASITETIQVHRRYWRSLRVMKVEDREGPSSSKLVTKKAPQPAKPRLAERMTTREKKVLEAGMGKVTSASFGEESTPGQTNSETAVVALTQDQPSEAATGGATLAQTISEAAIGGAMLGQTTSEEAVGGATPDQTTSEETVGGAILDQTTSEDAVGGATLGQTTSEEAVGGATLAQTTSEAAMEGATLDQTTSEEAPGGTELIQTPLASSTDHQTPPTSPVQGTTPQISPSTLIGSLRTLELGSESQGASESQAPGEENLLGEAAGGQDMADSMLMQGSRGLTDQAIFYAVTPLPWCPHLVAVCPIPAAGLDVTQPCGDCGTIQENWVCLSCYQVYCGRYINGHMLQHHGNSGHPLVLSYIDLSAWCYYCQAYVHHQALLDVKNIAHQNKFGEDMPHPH
# [15] = target: T2, Histone deacetylase 8 (Homo sapiens, UniProt Q9BY41); test: Inhibition of recombinant HDAC8 (unknown origin) expressed in Escherichia coli BL21 using MAL as substrate incubated for 15 mins prior to substrate addition measured after 60 mins by fluorescence plate reader analysis
# T2 sequence (Q9BY41 whole entry): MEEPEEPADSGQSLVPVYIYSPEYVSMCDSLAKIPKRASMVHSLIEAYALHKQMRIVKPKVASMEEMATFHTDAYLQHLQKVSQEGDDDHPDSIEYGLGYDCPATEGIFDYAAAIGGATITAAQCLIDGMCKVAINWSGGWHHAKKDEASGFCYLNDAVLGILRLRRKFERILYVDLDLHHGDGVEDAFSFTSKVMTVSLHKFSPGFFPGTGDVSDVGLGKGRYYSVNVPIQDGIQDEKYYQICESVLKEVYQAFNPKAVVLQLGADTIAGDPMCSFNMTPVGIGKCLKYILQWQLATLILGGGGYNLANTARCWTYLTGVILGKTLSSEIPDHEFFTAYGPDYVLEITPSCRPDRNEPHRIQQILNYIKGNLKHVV
# [16] = target: Histone deacetylase 2 (Homo sapiens, UniProt Q92769); test: Inhibition of recombinant His-tagged HDAC2 (1 to 488) (unknown origin) using MAL as substrate incubated for 3 hrs prior to substrate addition measured after 60 mins by fluorescence plate reader analysis
# [17] = test system: DU-145; test: Cytotoxicity against human DU145 cells assessed as growth inhibition by measuring cellular ATP level after 72 hrs by cell-titer glo assay; type: functional, cell-based; conditions: DU-145, 72 h
# [18] = test system: A549; test: Cytotoxicity against human A549 cells assessed as growth inhibition by measuring cellular ATP level after 72 hrs by cell-titer glo assay; type: functional, cell-based; conditions: A549, 72 h
# [19] = test system: Jurkat; test: Cell cycle arrest in human Jurkat cells assessed as accumulation at G0/G1 phase at 10 uM after 24 hrs by FITC/propidium iodide staining-based FACS flow cytometric analysis (reference value: 69.5%); type: functional; outline: as §1
# [20] = test system: Jurkat; test: Cell cycle arrest in human Jurkat cells assessed as accumulation at G0/G1 phase at 1 uM after 24 hrs by FITC/propidium iodide staining-based FACS flow cytometric analysis (reference value: 55.5%); type: functional; outline: as §1
# [21] = target: Histone deacetylase 3/NCoR1 (Homo sapiens) (UniProt O15379+O75376); test: Competitive inhibition of recombinant HDAC3-NCoR1 (unknown origin) assessed as fast tight binding at 0.016 to 1 uM; type: protein-complex assay
# Chain of Histone deacetylase 3/NCoR1 (O15379 whole entry): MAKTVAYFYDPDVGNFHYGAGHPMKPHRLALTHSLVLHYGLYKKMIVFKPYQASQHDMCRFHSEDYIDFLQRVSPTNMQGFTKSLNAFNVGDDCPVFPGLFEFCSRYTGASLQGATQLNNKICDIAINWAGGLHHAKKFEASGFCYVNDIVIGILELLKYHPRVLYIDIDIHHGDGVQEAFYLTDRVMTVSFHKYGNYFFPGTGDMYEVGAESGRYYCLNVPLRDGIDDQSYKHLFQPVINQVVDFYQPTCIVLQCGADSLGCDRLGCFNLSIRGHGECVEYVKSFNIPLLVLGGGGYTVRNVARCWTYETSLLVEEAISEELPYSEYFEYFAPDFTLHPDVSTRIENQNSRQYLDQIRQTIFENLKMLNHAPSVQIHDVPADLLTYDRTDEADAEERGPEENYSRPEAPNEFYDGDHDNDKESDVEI
# Chain of Histone deacetylase 3/NCoR1 (O75376 whole entry, further chain): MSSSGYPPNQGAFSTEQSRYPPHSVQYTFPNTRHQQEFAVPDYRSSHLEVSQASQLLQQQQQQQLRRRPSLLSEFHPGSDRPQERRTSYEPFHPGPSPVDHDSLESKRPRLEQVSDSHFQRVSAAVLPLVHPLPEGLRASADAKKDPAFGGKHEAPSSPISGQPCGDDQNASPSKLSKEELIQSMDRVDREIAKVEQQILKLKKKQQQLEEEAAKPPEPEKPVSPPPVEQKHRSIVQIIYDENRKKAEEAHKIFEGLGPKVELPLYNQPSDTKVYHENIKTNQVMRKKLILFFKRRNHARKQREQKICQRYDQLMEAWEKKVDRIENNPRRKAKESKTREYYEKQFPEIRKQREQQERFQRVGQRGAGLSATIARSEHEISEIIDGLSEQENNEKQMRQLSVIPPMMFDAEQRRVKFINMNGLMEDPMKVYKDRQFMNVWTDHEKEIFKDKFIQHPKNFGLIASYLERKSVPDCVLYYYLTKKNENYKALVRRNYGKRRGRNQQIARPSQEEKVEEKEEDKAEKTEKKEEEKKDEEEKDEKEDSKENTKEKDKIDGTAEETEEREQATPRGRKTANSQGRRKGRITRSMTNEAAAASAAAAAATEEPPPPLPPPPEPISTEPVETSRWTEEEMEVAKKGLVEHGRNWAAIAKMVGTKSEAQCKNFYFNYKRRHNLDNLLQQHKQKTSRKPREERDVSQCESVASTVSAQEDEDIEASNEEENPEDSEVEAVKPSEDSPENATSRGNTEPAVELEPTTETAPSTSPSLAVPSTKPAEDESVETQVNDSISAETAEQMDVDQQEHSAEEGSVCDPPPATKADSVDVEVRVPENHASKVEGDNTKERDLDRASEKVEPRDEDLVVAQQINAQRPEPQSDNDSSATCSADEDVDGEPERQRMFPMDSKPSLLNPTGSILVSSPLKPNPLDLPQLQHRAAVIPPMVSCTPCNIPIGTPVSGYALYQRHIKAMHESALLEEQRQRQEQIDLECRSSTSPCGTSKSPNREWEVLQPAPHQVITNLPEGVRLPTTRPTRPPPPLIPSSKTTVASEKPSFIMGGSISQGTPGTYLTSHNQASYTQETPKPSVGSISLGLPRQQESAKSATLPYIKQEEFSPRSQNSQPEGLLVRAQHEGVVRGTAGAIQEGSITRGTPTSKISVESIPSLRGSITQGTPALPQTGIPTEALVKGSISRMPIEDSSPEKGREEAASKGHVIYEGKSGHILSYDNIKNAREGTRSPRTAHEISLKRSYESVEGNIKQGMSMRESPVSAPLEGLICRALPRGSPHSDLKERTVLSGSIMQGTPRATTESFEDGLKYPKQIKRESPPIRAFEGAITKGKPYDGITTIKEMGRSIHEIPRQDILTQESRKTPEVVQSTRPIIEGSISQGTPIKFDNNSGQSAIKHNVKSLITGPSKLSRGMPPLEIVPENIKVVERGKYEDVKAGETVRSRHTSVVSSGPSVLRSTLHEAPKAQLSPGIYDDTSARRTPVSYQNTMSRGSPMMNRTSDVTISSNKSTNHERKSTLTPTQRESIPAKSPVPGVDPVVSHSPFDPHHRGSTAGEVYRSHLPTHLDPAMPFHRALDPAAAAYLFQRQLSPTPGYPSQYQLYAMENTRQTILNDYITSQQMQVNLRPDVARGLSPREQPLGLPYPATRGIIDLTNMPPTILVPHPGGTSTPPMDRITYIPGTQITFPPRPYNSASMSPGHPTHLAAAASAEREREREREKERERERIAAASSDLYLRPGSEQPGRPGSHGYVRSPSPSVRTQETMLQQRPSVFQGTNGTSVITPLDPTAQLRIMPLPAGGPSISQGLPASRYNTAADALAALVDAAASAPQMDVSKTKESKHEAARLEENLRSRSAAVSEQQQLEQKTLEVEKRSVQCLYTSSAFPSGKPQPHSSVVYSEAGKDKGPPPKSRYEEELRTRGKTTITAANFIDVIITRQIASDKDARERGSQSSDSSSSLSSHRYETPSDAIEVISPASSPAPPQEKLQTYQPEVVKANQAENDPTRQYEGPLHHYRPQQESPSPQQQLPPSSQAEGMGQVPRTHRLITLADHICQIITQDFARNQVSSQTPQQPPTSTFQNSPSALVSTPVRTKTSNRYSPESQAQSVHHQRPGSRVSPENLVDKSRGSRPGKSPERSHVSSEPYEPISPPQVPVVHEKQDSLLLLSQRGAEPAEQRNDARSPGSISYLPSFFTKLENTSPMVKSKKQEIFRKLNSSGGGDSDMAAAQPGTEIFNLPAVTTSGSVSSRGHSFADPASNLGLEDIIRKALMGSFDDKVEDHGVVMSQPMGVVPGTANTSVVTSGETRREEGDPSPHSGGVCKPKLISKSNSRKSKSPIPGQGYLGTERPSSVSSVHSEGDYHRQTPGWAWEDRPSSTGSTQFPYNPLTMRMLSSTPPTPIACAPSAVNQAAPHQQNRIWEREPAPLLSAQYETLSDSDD
# Chain of Histone deacetylase 2 (Q92769 whole entry): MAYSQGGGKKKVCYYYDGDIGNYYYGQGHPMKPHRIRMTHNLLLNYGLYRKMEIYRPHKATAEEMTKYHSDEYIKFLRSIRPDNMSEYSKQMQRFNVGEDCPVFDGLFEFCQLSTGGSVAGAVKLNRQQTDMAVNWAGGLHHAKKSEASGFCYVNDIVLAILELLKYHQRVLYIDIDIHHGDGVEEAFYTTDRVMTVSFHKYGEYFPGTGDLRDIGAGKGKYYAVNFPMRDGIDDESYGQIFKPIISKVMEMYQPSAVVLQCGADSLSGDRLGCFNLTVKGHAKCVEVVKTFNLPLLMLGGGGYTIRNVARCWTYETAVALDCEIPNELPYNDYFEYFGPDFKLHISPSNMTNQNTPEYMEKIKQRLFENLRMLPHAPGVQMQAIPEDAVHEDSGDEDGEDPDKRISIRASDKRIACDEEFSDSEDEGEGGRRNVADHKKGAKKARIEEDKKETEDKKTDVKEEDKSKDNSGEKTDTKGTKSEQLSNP
# Chain of Histone deacetylase 1 (Q13547 whole entry): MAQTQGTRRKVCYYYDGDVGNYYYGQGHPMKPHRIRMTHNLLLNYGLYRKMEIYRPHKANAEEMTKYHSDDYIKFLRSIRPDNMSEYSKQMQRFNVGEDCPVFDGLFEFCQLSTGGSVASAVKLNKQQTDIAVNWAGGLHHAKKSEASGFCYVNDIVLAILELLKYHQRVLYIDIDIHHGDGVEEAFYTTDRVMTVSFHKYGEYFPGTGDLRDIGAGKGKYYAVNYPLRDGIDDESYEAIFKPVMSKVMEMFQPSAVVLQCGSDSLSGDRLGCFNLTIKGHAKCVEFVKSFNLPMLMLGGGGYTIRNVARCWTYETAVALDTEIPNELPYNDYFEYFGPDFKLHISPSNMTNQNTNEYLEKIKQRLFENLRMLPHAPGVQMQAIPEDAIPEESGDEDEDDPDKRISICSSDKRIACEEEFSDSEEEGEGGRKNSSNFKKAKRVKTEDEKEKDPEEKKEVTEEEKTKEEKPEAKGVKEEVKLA
IC50 [11],IC50 [14],IC50 [15],IC50 [16],Structure (SMILES),Activity [1],Activity [2],Activity [3],Activity [6],IC50 [7],IC50 [8],Activity [9],Activity [10],Activity [12],Activity [13],IC50 [17],IC50 [18],Activity [19],Activity [20],further results
14 nM,> 20000 nM,8000 nM,56 nM,Nc1ccccc1NC(=O)c1ccc(CNC2=NC(=O)C(c3ccccc3)N2)cc1 (racemic),15.1%,10.7%,22.3%,7.4%,30100 nM,18200 nM,3.1%,Active,inactive,20.7%,> 50000 nM,> 50000 nM,65.5%,55.2%,IC50 [4]: 350 nM; Activity [5]: Active
–,–,–,–,Nc1ccccc1NC(=O)c1ccc(CNc2nccc(-c3cccnc3)n2)cc1 [MOCETINOSTAT],10.2%,24%,8.7%,41.3%,1260 nM,700 nM,17.4%,Active,inactive,32.4%,2060 nM,1730 nM,26.2%,39.8%,–
31 nM,42 nM,410 nM,219 nM,O=C(NO)c1ccc(CNc2nccc(-c3cccnc3)n2)cc1,–,–,–,–,–,–,–,–,–,–,–,–,–,–,inhibition [21]: Active
